# Laboratory results as given in the EternaBench riboswitch data.
# Test system: MS2 coat protein
# Assay: apparent Kd, MS2 coat protein; higher = weaker binding; RNA-MaP array; FMN 200 µM where present
# Method in brief: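 Apparent Kd: the median of filtered binding-curve fits from single clusters. Designs were transcribed on Illumina sequencing-chip clusters by stalled E. coli RNA polymerase and titrated with SNAP-549-labelled MS2 coat protein from 0.7 or 1.5 nM, doubling to 3 µM, in 100 mM Tris-HCl pH 7.5, 80 mM KCl, 4 mM MgCl2, BSA, DTT, yeast tRNA and Tween-20. Each series ran without and then with constant ligand, and green signal was normalised to red-channel RNA signal and control-cluster median Fmax.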
# [1] = designed as: ON switch for flavin mononucleotide, no ligand
# [2] = ligand present: flavin mononucleotide, designed as: ON switch for flavin mononucleotide
# [3] = designed as: OFF switch for flavin mononucleotide, no ligand
# [4] = ligand present: flavin mononucleotide, designed as: OFF switch for flavin mononucleotide
Sequence,apparent Kd [1] [nM],apparent Kd [2] [nM],apparent Kd [3] [nM],apparent Kd [4] [nM]
GACCGCGAGGGAGGAUAUGGAGCCUUAUUGGCUCCAGAAGGUCCAUAAGGGACAUGAGGAUCACCCAUGUGGGUUGAAGCGGUC,155,57.2,,
GGUCGUCACAUAUACAUGAGGAUCACCCAUGUAAAAUAACAUGAGGAUAUGGAUCCUAAUUGGAUCCAGAAGGCAUGGACGACC,6.29,5.53,,
AUGCUAGUGUGAGGAUAUUAGGCACAUGAGGAUCACCCAUGUAAGAUCAUGACGAUCACGCAUGAUAAGAAGGUACAUUAGCAU,,,40,47
ACCGCACAUGAGGAUCACCCAUGUCAGGAUAUACAAGAAAAUCAGGCUAAUGCCUGAAGUAGAAGGGACGAGGA,,,22.4,14.2
GCUAUCGAUGUAGGAUAUGCUAGGGAAACCCUGGCAGAAGGACAUGAGGAUCACCCAUGUCAAUGGAUGGAGAGAAGAGAUGGC,,,25.6,74.3
GUAUGGAGUACAGGAUAUGUAAGUUUUAAGUGUAUUGGUUAUUACUUAAUUACAGAAGGGUAUUACAUGAGGAUCACCCAUGUA,12.8,9.5,,
CGCUCAAGAGAGAAGGAUAGAGUCAGAAGGCGUUACAUGAGGAUCACCCAUGUAUAGUAGUGUAACGAGGAUAUGAAAUGAGCG,,,194,250
AUACAUGAGGAUCACCCAUGUUACAUGGCCUUGAUAGAUUGUAGAAGGAUGUUAUUAUUUUUUUCAUAGGAUAUACUAUUUAGU,,,120,105
GUCAGCUCGUGAGGAUAUACAACACUGCUUCGGCAGUGUAUUAAGAUCACAUGAGGAUCACCCAUGUAGAAGGCAAGAGCUGAU,,,13.2,227
UACGCCAGUGAGAAGGCAUGUUCACAUGAGGAUCACCCAUGUAUACUCAUGAGGAUAUCAAAUGCGGACCAAAAUAAAAUUUGA,313,22.2,,
CAUAUAGUAGUGAGGAUAUGCGAAUAUAUAAUUAAGUAGAAGGCACAUGAGGAUCACCCAUGUAUAUUGUAAAG,,,20.6,20.6
UUGAUAAGGAGAGGAUAUGGACAUGAGGAUCACCCAUGUACAUGGGAAUAUUUACUGAAUUUUUACUAGAAGGCUUACAUAUUU,,,15.8,12.4
UUGAUGUCAUCAGGAUAUAGUAUUUAAGACAUAUCUUCUUUCUUACAUGAGGAUCACCCAUGUCGCUAGAAGGGAUGAAUGAUU,,,18.7,15.4
GUAUAUCACUUAGGAUAUCUGUAAUUUAUUGAAACAUGAGGAUCACCCAUGUUCAUAAAUUUAUAGGAGAAGGGAGUGAUAUAC,4.19,4.24,,
AUCGUGCAGCUUUGCUGUACGCGUACAUGAGGAUCACCCAUGUAGGAUAUGGUAGGCUUUGCUUACUAGAAGGAUAGUGUGAUC,,,106,33.2
UGCUAGGAUGGGUCUAAUGGACCGCAGGAUAUGCUUGUACAUGAGGAUCACCCAUGUAACAUUGUGCAGAAGGGUGGAUCCACG,65.6,11.6,,
GUGCGGUAGGAGAAGGACAGAGGCUUCAUUACAUACAUGAGGAUCACCCAUGUAGGAUAUCCUACCUCACGCGGCCUCCUCCUG,,,8.48,31.8
UUUCUUGGGCAAGGAUAUCCUGUGCGGUUCCGGCUCGUGUCUGUCACAUGAGGAUCACCCAUGUGGGAGAAGGUGCCUGCGGUU,,,6.26,6.64
UUUUAACAUGAGGAUCACCCAUGUGAGGAUAUCGAAAUUUUUAUUAAUAUUAAUAAAACGAGAAGGCACAUUUU,,,56,69.3
GGUGCACGCACAGGAUAUCCGGCGGAGCUCGUCGGAGAAGGGUGACAUGAGGAUCACCCAUGUACGUGCAGCCAAGUUUGAGAG,66.9,39.3,,
GUUAUUUAUGUAGGAUAUGCGAGGCGAGCCUAAGCAGAAGGACAUGAGGAUCACCCAUGUAUUGCGGUUUGCGUUCAGAUCGCU,,,21.1,37.8
UUGCUCGUGUGAGGAUAUGCCGCCGUUUCGGCUGCAGAAGGUACUCUUGUACAUGAGGAUCACCCAUGUCUCUGUUGUUUCGUG,49,43.6,,
AACAAAGACACAGGAUAUCCACAAAUACAUGAGGAUCACCCAUGUUCGAAAGGAGAAGGGUGGCACCGGUACAAUCUGGUUAUC,275,89.3,,
ACAUGAGGAUGAGGAUAUUCAUACAUGAGGAUAGAAGAAGGCAUACAUGAGGAUCACCCAUGUAUACACAUGAGGAUCUCCCAU,,,25.5,30.5

Sequence,apparent Kd [1] [nM],apparent Kd [2] [nM],apparent Kd [3] [nM],apparent Kd [4] [nM]
UUUCGGCUAGGAUAUCUGUGCUCGGACAUGAGGAUCACCCAUGUGCGUCAUCACGGAGCCGGAGAAGGAGCUCGUA,,,15.8,20
UUGGUUGUCGUAGGAUAUGUAGGAUAUUCCUACAUGAGGAUCACCCAUGUUCGCAUGGAAGAAGGACGGAAGGACGAUGACCAA,233,153,,
GGAUAGGACAGAGGAUAUACGUGCUAGAGAUACUAGCAAAAUUUCCUCACAUGAGGAUCACCCAUGUAGAAGGCUGUCCUAACG,,,14.7,497
GAUGCGAAUGUGAGGAUAUCGGAGUAUUUAAACUCUGAGAAGGCACAUGAGGAUCACCCAUGUCCGUGCGUCUA,,,506,130
GCGUCUUAGUAGAAGGGACAUCGGCUGGUAAGCAUCAUCUCCUUCUCACAUGAGGAUCACCCAUGUCAGGAUAUACUAAGAUGC,,,11.5,43.1
GGUCGUCACAUGAACAUGAGGAUCACCCAUGUAAAUUCUCAUGAGGAUAUGGAUCCUAAUUGGAUCCAGAAGGCGUGGACGACC,953,457,,
AAUAACAGAGGAUAUACUAUUUUAUGUGUUUGUUGUUUUAAACAUGAGGAUCACCCAUGUAGAAGGCUGAAUAA,,,21,26
GAGUGGAAGGCCGCUACAUGAGGAUCACCCAUGUGCUAAGCACAGGAUAUCGCGCUGGCCCGGCGCGAGAAGGGUGACGGCCUG,674,324,,
UGUUGUUCAGGAUAUGGUGUGUUAUACAUGAGGAUCACCCAUGUGGGUCCUGAUUUGGCGUCAGAAGGGAAUGUUG,,,486,406
CUUGCGCGCUCGCCACUUUUCCCACAUGAGGAUCACCCAUGUCAGGAUAUACGUACCGAAAUGGCGUAGAAGGGACACGGGUUA,,,166,131
AACAGCACAGGAUAUACAUGAGGAUCACCCAUGUGAGAAUUAAGUGGCGUACCACAAAGUAGAAGGGUGCUGGA,,,37.1,286
UACUGGUGUGAGAAGGGACAUAUCUCCAUGAGGGCAGGGCGAUUAGAGAAGUCAGGAUAUCACAUGAGGAUCACCCAUGUGACA,,,8.14,8.51
UUUUAAUAAGAGAAGGAGCACUACAUGAGGAUCACCCAUGUGUUAGUAGUUAGGAUAUUUAAUAACAUGAGGAUCACCCAUGUA,167,74.2,,
GGUCCACAUGAGGAUCACCCAUGUCAGGAUAUACACGGCACUAUAAUAAGUGCCACCCGUAGAAGGGACGCUGG,,,17.2,38.5
UGUUGUAUUACAGGAUAUCUAUUAUUUUGAUUUAGAGAAGGGUAUUCACAUGAGGAUCACCCAUGUAUAUACGAGGAAGUUGUG,47.7,47.9,,
AUCUUGAGAGGAUAUACAUGAGGAUCACCCAUGUUUCUAACACCAUGCGGUCAUUUGCGUAGAAGGCUCGUCCG,,,19.9,34.1
CGGCACCGAGGAUAUACAUGAGGAUCACCCAUGUUUGUUGGGCCCUUAAGAUCUACGUGUAGAAGGUGGGUCGA,,,131,167
UUUAUGUCAGGAUAUGAUUAGAUCUACUUUUGUAGAUCUAAUCAGAAGGGACAUGAGGAUCACCCAUGUAGUUU,,,126,236
UGAUAGGACAGAGGAUAUGCCGAUAGGCUCUACUAUCGAAGAAUCCUCACAUGAGGAUCACCCAUGUAGAAGGCUGUCCUAUCU,,,19.1,48
GUAGCUCAUGAGAAGGCGAUCAUGAAACAUGAUCGAGGAUAUCAUGUAAACAUGAGGAUCACCCAUGUAUGGGUAUUAUGCUAC,126,47.1,,
CAUUAACAUGAGGAUCACCCAUGUGAGGAUAUGAUAUUACUAGGACGGCUGUGAUCAAUCAGAAGGCACAUCUU,,,25,30
AGUAGUUCAGGAUAUGAUGUAUGUUACAUGAGGAUCACCCAUGUAGGUCCUGGAAAUGUAUCAGAAGGGAAUAUCU,,,108,111
AGAUUCAUGGCCCGUUCGGGCCCACAUGAGGAUCACCCAUGUGAGGAUAUGAUGUACCUGAUUCAUCAGAAGGCGCAUGCGAAA,,,7.32,20.5
CUCUUGAGUCAGGAUAUCGUGAGGCUAAUAAUACGAGAAGGGACAACAUGAGGAUCACCCAUGUGGUCGAAGAG,,,32.9,78.3
